Results from ChEMBL document CHEMBL1149812, “Synthesis of N-aryl-5-amino-4-cyanopyrazole derivatives as potent xanthine oxidase inhibitors” (Eur J Med Chem, 2008).
pIC50: −log10 of the molar value.

Key:
SF-268 = test: Growth inhibition of human SF268 cells after 48 hrs; format: functional; conditions: SF-268, 48 h
In short: (§1)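 SRB protein-stain assay following the NCI screening protocol. Cells kept adherent in RPMI-1640 with 5% heat-inactivated FBS, 2 mM glutamine and 50 µg/mL gentamicin at 37 °C under 5% CO2. Seeded at 7.5 × 10^4 cells/mL (NCI-H460) or 1.5 × 10^5 cells/mL (MCF-7, SF-268). Exposed 48 h to five concentrations, top 150 µM, DMSO ≤0.25%. […] Mean ± SEM of 1–6 experiments in duplicate.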

MCF7 = test: Growth inhibition of human MCF7 cells after 48 hrs; format: functional; conditions: MCF7, 48 h; in short: as §1
NCI-H460 = test: Growth inhibition of human NCI-H460 cells after 48 hrs; format: functional; conditions: NCI-H460, 48 h; in short: as §1
[1] = target: T1, Xanthine dehydrogenase/oxidase (Homo sapiens, UniProt P47989); test: Inhibition of xanthine oxidase
In short: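 Enzyme preincubated 15 min at room temperature: xanthine oxidase 0.066 U/mL in 50 mM potassium dihydrogen phosphate pH 7.4 with compound in DMSO (1% final). Started with 100 µM xanthine plus 1 mM EDTA. Mean ± SEM of 3 experiments, each in triplicate.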

[2] = target: T1, Xanthine dehydrogenase/oxidase; test: Activity of xanthine oxidase assessed as change in absorbance per min at 0.025 uM in presence of xanthine
In short: (§2)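 Kinetic runs: xanthine oxidase (0.066 U/mL) in 50 mM potassium dihydrogen phosphate pH 7.4 preincubated 15 min at room temperature with inhibitor in DMSO (1% final). Started with xanthine at 100, 75, 50 or 25 µM plus 1 mM EDTA. Uric acid formation read at 295 nm over 2 min as ΔA/min. Vmax and Km taken from Lineweaver–Burk plots.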

[3] = target: T1, Xanthine dehydrogenase/oxidase; test: Activity of xanthine oxidase assessed as change in absorbance per min at 0.1 uM in presence of xanthine; in short: as §2
[4] = target: T1, Xanthine dehydrogenase/oxidase; test: Activity of xanthine oxidase assessed as change in absorbance per min at 10 uM in presence of xanthine; in short: as §2
[5] = target: T1, Xanthine dehydrogenase/oxidase; test: Activity of xanthine oxidase assessed as change in absorbance per min at 40 uM in presence of xanthine; in short: as §2
[6] = target: T1, Xanthine dehydrogenase/oxidase; test: Inhibition of xanthine oxidase at 100 uM

T1 sequence (P47989 whole entry): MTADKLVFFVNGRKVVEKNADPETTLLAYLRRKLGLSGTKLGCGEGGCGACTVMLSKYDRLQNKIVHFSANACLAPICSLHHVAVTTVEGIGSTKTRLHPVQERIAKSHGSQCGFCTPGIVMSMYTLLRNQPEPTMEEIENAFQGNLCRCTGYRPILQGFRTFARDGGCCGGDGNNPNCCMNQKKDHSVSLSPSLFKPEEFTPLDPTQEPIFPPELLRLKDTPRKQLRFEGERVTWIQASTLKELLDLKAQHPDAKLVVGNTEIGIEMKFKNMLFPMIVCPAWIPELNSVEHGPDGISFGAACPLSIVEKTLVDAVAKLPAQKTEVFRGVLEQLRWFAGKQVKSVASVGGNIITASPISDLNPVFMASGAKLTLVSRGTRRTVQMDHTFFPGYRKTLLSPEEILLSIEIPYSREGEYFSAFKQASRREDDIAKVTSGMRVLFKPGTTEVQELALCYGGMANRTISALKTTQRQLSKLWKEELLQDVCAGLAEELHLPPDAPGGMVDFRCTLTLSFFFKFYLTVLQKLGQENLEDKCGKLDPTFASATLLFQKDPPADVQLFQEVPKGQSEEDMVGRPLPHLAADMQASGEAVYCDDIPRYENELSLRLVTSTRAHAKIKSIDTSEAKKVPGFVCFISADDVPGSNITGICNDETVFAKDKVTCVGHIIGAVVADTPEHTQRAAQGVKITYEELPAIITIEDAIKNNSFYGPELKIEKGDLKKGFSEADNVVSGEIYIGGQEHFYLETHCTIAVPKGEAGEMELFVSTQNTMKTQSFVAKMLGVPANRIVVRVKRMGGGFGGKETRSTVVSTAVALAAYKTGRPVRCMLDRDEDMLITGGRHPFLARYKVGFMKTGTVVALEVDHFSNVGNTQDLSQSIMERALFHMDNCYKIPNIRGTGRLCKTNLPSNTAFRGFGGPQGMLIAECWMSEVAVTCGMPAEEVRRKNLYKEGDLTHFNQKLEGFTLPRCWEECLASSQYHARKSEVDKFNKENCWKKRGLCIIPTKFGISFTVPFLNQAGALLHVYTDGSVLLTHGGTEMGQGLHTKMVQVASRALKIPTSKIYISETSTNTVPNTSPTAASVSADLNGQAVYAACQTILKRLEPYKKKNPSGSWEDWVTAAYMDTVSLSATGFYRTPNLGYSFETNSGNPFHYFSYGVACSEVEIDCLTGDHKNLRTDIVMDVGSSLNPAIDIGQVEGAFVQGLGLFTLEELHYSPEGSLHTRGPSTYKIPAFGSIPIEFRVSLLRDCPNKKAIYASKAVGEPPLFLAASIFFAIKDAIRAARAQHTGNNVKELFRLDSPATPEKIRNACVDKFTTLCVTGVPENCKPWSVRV

SMILES	GI50 (SF-268) [µM]	GI50 (MCF7) [µM]	GI50 (NCI-H460) [µM]	pIC50 [1]	also measured
Cc1ccc(-n2ncc(C#N)c2N)cc1	> 150	> 150	> 150	< 4.00	–
N#Cc1ccc(-n2ncc(C#N)c2N)cc1	> 150	> 150	> 150	< 4.00	–
COc1ccc(-n2ncc(C#N)c2N)cc1	> 150	> 150	> 150	< 4.00	–
Nc1ncnc2c1cnn2-c1ccc(C(F)(F)F)cc1	–	–	–	6.74	–
COC(=O)CNC(=O)c1ccc(-n2ncc3c(N)ncnc32)cc1	> 150	> 150	> 150	7.10	deltaA [2]: 0.16; deltaA [3]: 0.13
N#Cc1cnn(-c2ccc([N+](=O)[O-])cc2)c1N	135	64	128	< 4.00	–
N#Cc1cnn(-c2ccc(Cl)cc2)c1N	> 150	> 150	> 150	< 4.00	–
COc1ccc(-n2ncc3c(N)ncnc32)cc1	> 150	> 150	> 150	4.71	–
Nc1ncnc2c1cnn2-c1ccc(C(=O)O)cc1	–	–	–	4.09	–
N#Cc1cnn(-c2ccc(C(F)(F)F)cc2)c1N	> 150	> 150	> 150	< 4.00	–
N#Cc1ccc(-n2ncc3c(N)ncnc32)cc1	–	–	–	6.40	–
Cc1ccc(-n2ncc3c(N)ncnc32)cc1	–	–	–	4.76	–
N#Cc1cnn(-c2ccc(C(=O)O)cc2)c1N	–	–	–	4.44	deltaA [4]: 0.12; deltaA [5]: 0.08
CC(=O)OC[C@H]1O[C@@H](Nc2ncnc3c2cnn3-c2ccc(C(=O)O)cc2)[C@H](OC(C)=O)[C@@H](OC(C)=O)[C@@H]1OC(C)=O	> 150	> 150	> 150	4.73	–
Nc1ncnc2c1cnn2-c1ccc([N+](=O)[O-])cc1	–	–	–	5.66	–
COC(=O)CNC(=O)c1ccc(-n2ncc(C#N)c2N)cc1	> 150	> 150	> 150	4.42	deltaA [4]: 0.23; deltaA [5]: 0.09
CC(=O)OC[C@H]1O[C@@H](Nc2c(C#N)cnn2-c2ccc(C(=O)O)cc2)[C@H](OC(C)=O)[C@@H](OC(C)=O)[C@@H]1OC(C)=O	–	–	–	< 4.00	–
Oc1ncnc2[nH]ncc12 [ALLOPURINOL]	–	–	–	–	inhibition at 100 µM [6]: 96.3%
COc1cccc2c1C(=O)c1c(O)c3c(c(O)c1C2=O)C[C@@](O)(C(=O)CO)C[C@@H]3O[C@H]1C[C@H](N)[C@H](O)[C@H](C)O1 [DOXORUBICIN]	0.093	0.0428	0.094	–	–
